Published values collected from several papers.
Each line is one published result; the experiments were not run side by side. Values after ≈ are worked out from the molar mass of the structure shown.
Organism: Micrococcus luteus

SMILES | test | system | conditions | endpoint | result
O=C1NN=C(N=Cc2ccccc2O)C1=NNn1c(-c2ccccc2)nc2ccccc2c1=O | microbial growth, broth dilution |  | 24 h | MIC | 55.4 µM
CN[C@H](CC(C)C)C(=O)N[C@H]1C(=O)N[C@@H](CC(N)=O)C(=O)N[C@H]2C(=O)N[C@H]3C(=O)N[C@H](C(=O)N[C@H](C(=O)O)c4cc(O)cc(O)c4-c4cc3ccc4O)[C@H](O)c3ccc(c(Cl)c3)Oc3cc2cc(c3O[C@@H]2O[C@H](CO)[C@@H](O)[C@H](O)[C@H]2O[C@H]2C[C@](C)(N)[C@H](O)[C@H](C)O2)Oc2ccc(cc2Cl)[C@H]1O | microbial growth, broth dilution | ML01 |  | MIC | 0.13 µg/mL
O=C1NN=C(N=Cc2ccc(O)c(O)c2)C1=NNn1c(-c2ccccc2)nc2ccccc2c1=O | microbial growth, broth dilution |  | 24 h | MIC | 53.5 µM
O=C(O)CN1C(=O)/C(=C/c2ccc(-c3ccc(N(c4ccccc4)c4ccccc4)cc3)c3ccccc23)SC1=S | microbial killing, broth dilution | ATCC10240 |  | MBC | 62.5 µg/mL (≈ 109 µM)
CC1=NN(CNc2c(O)c(S(=O)(=O)O)cc3ccccc23)C(=O)C1=NNn1c(-c2ccccc2)nc2ccccc2c1=O | microbial growth, broth dilution |  | 24 h | MIC | 83.7 µM
CC1(C)S[C@@H]2[C@H](NC(=O)[C@H](N)c3ccccc3)C(=O)N2[C@H]1C(=O)O | microbial growth, agar dilution | ATCC10240 | 26.93 µM | inhibition | 100%
C/C=C(\C)c1cc(O)c(C)c(OC(=O)c2c(C)c(Cl)c(O)c(Cl)c2O)c1 | microbial growth, broth dilution | ML01 |  | MIC | 4 µg/mL
CN[C@H](CC(C)C)C(=O)N[C@H]1C(=O)N[C@@H](CC(N)=O)C(=O)N[C@H]2C(=O)N[C@H]3C(=O)N[C@H](C(=O)N[C@H](C(=O)O)c4cc(O)cc(O)c4-c4cc3ccc4O)[C@H](O)c3ccc(c(Cl)c3)Oc3cc2cc(c3O[C@@H]2O[C@H](CO)[C@@H](O)[C@H](O)[C@H]2O[C@H]2C[C@](C)(N)[C@H](O)[C@H](C)O2)Oc2ccc(cc2Cl)[C@H]1O | microbial growth, broth dilution | ATCC10240 |  | MIC | 0.12 µg/mL
O=C(O)c1cn(C2CC2)c2cc(N3CCNCC3)c(F)cc2c1=O | microbial growth, disc diffusion |  | 100 µg/mL, 24 h | inhibition zone | 25 mm
